Only some compounds are listed: those with a hit (about 1.5% of all), similar ones and a draw of the others.
HEK293 NFkB inh: inhibitors of the PMA/ionomycin-induced NF-kB reporter in HEK293 cells; HEK-293 NF-kB luciferase reporter, luminescence; inhibition, % at 3 µM; 62,000 tested, 0.21% active;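 active = inhibition above the mean of all tested compounds plus 3 SD, cut at about 40% in these data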;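 note: 0% = stimulated DMSO wells and 100% = 10 µM reference inhibitor 5653914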
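System: NF-kB luciferase reporter HEK-293 cells | Replication: Single test | Control set: DMSO vs reference inhibitor | Evaluation: % inhibition | Schedule: 1 h pretreatment, 16 h stimulation, 37 °C | Probe or stimulus: PMA with ionomycin | Compound dosing: One dose, 3 µM | Detection: Luciferase luminescence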
HePTP inh: inhibitors of human HePTP phosphatase; P35236; recombinant HePTP phosphatase activity, OD absorbance; inhibition, % at 20 µM; 110,000 tested, 0.64% active; in the data active = inhibition above about 50%;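 note: plate controls were vehicle for no effect and reference inhibitor for full effect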
Target sequence (P35236 whole entry, looked up): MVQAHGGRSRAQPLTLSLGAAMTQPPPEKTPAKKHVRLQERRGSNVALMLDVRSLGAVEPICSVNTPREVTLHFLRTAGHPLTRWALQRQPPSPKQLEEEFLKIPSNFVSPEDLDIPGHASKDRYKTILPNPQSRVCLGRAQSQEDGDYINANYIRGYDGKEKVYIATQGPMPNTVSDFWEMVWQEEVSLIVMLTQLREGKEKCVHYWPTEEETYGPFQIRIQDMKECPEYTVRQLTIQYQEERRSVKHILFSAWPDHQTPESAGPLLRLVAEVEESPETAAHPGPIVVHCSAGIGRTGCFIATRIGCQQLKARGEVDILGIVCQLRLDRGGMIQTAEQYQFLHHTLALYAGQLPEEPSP
AP ELISA ortho: orthogonal test for alternative complement pathway inhibitors; AID 1235; 62,000 tested, 0.08% active; inhibition, % at 5 µM; Human serum alternative complement pathway, LPS-coated ELISA, C3 deposition; tested in compound mixtures;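 active = inhibition above 30% in each of the two pooled mixtures holding the compound, so the lower value exceeds 30%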;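 note: 0% = serum in Mg-EGTA without compound and 100% = EDTA serum blank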
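Assay system: Human serum alternative complement pathway, C3 deposition on LPS-coated wells | Incubation: 1 h serum-compound exposure at 37 °C | Doses: 5 µM per compound in ten-compound mixtures | Read-out: Percent inhibition | Technique: ELISA with HRP anti-human C3 antibody, TMB substrate, absorbance 450 nm | Replication: Two pool placements per compound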
PTK2B oligo ant: blocks oligomerization of human Pyk2 in cells; 99,000 tested, 0.83% active; z-score (the deposit names both 25 µM and 10 µM); Q14289; Q293 cells, Pyk2 FERM NanoBiT luminescence; hits give low values;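 active = Z-score of -3 or lower, scaled per plate to the spread of control and sample wells; inactive = z-score above -3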;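 note: negative z-score means lost luminescence so less FERM oligomerization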
PLK1 kinase inh: blocks human PLK1 kinase activity; P53350; 97,000 tested, 0.53% active; recombinant PLK1 kinase, TR-FRET peptide phosphorylation; inhibition, % at 10 µM;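 active = inhibition of 50% or more in the single-concentration screen; inactive = inhibition below 50%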;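 note: 0% = DMSO max control and 100% = H-89 dihydrochloride min control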
PLK1 PBD inh: blocks phosphopeptide binding to human Plk1 polo box domain. Plk1 PBD phosphopeptide binding, fluorescence polarization. inhibition, %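 (tested at about 20 µM)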. 97,000 tested, 0.13% active. AID 693; in the data active = inhibition above about 34%, passing the limit was not always enough
* marks the source's active call; other numbers are inactive results; / = no result given; ! = not confirmed by another sample.

SMILES | HEK293 NFkB inh | HePTP inh | AP ELISA ortho | PTK2B oligo ant | PLK1 kinase inh | PLK1 PBD inh
O=c1c2ccccc2cnn1-c1nc2ccccc2s1 | 77* | 0 | 7 | / | / | /
O=c1c2c(nc3cc(-c4ccc(Br)cc4)[nH]n13)CCS2 | / | 52* | / | / | / | /
Cc1cc(C)c(C(N)=O)c(Nc2ccccc2)n1 | / | -19 | / | / | / | /
O=c1/c(=C\c2cn[nH]c2-c2ccccc2)sc2nc3ccccc3n12 | / | 50* | / | / | / | /
CCOC(=O)c1c(-c2ccc(OC)cc2)csc1NC(=O)C1CC=CCC1C(=O)O (centres undefined) | / | 105* | / | / | / | /
COc1ccc2nc(NC(=O)C3CCN(S(=O)(=O)c4cccc5nsnc45)CC3)sc2c1 | 0 | 0 | 4 | -3.4* | -1 | -28
O=C(Nc1ccc(Cl)c(-c2nc3ccccc3o2)c1)c1ccc(Br)cc1 | / | 3 | / | / | / | /
O=C1C(Cl)=CC(=NS(=O)(=O)c2ccccc2)C=C1Cl | / | 87* | / | / | / | /
CC1CCN(C(=O)Cn2c(SCC(=O)Nc3nccs3)nc3ccccc32)CC1 | 29 | 10 | 3 | 0.17 | 61* | 25
CCOC(=O)N1CCN(C(=O)c2ccc3c(c2)sc2nc(-c4ccc(OC)cc4)cn23)CC1 | 7 | 6 | 10 | 1.1 | -11 | -9
COC(=O)c1ccccc1NC(=O)CN(c1ccc(OC)cc1)S(=O)(=O)c1ccc(C)cc1 | / | 50* | / | / | / | /
O=C(N/N=C/c1cccs1)c1cc(-c2ccc3ccccc3c2)n[nH]1 | / | 99* | / | -0.72 | -8 | 34
CCN1CCN(CCNC(=O)C2CCN(Cc3nc(-c4ccc(Cl)cc4)oc3C)CC2)CC1 | 1 | 1 | 15 | / | 65* | -20
Fc1ccccc1OCCOCCN1CCCCC1 | / | 10 | / | / | / | /
O=C(NCC(c1ccco1)N1CCN(c2ccc(F)cc2)CC1)OCc1ccccc1 (centres undefined) | / | / | / | -3* | / | /
COc1ccc(CN(C(=O)CSc2nnc(-c3ccc(F)cc3)o2)c2ccc(F)cc2)cc1 | 20 | 3 | 4 | -2.1 | / | /
O=C(O)c1cccc(COc2ccc(CO)cc2Cl)c1 | 94* | 6 | 15 | 0.39 | / | /
CCN(CC)C(=O)Nc1c(C)n(C)n(-c2ccccc2)c1=O | / | / | / | 0.19 | 55* | 14
Cc1ccc2nc(NC(=O)c3ccccc3)sc2c1 | / | -13 | / | / | / | /
Cc1c(C(=O)O)cccc1-n1c(C)ccc1C | / | 104* | / | / | / | /
COc1ccc(/C=N/NC(=O)CC2C(=O)NN=C2C)cc1 (centres undefined) | / | 10 | / | / | / | /
O=C1c2ccc(Oc3ccc4c(c3)C(=O)N(c3ccc(S)cc3)C4=O)cc2C(=O)N1c1ccc(S)cc1 | / | 102* | / | / | / | /
COc1cccc(CN2CCN(C3CC4CCC3C4)CC2)c1OC (centres undefined) | / | -7 | / | / | / | /
O=C(NCCN1C(=O)C2C3C=CC(C3)C2C1=O)NCc1ccccc1 (centres undefined) | 0 | 7 | 9 | / | 54* | 12
Nc1ccc(-c2ccc(N)cc2C(F)(F)F)c(C(F)(F)F)c1 | -14 | -2 | 5 | -3.1* | -7 | 2
SMILES | HEK293 NFkB inh | HePTP inh | AP ELISA ortho | PTK2B oligo ant | PLK1 kinase inh | PLK1 PBD inh
COc1ccccc1NC(=O)CC1C(=O)NCCN1C(=O)Nc1ccccc1 (centres undefined) | / | / | / | -0.19 | -8 | -3
O=C1C(=O)N(c2cccnc2)C(c2ccccc2Cl)/C1=C(\O)c1ccc(Cl)cc1 (centres undefined) | / | 3 | / | / | / | /
O=C(Nc1ccccc1C(=O)Nc1ccc(Br)cn1)c1ccccc1 | / | 0 | / | / | / | /
Cc1c(NC(=O)/C=C/c2cccc([N+](=O)[O-])c2)cccc1-c1nc2ncccc2o1 | / | 2 | / | / | / | /
O=C1N=c2ccccc2=C1c1s/c(=N/N=C2/C(=O)Nc3ccccc32)n(-c2ccc(O)cc2)c1O | / | 98* | / | / | / | /
COc1ccc(C(=O)N2CCN(Cc3ccc(SC)cc3)CC2)cc1 | / | 10 | / | / | / | /
CCOc1ccc(S(=O)(=O)N(CC(=O)Nc2ccc(Cl)cc2)c2ccc(C)cc2)cc1 | / | -3 | / | / | / | /
Nc1nncn1C(=O)c1cccs1 | 16 | 4 | 5 | -0.31 | 57* | -10
Cc1ccc(N(CC(=O)Nc2ccccc2C)S(=O)(=O)c2ccccc2)cc1 | / | 9 | / | / | / | /
O=C(/C=C\Nc1ccc2c(c1)OCO2)c1ccccn1 | 48* | 10 | 8 | 0.14 | -12 | 7

From PubChem
